proCasp7 act: counter-screen: procaspase-7 (human) activation | 0.093% of 330,000 active | P55210 | recombinant procaspase-7, Ac-DEVD-pNA absorbance 405 nm; D23A/D198A/D206A triple mutant, cannot self-cleave; scale: DMSO 0, 5 µM enzyme 100 | activation, % at 8.5 µM;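 active = percent activation above the screen-wide mean plus 3 SD, cut at about 25% in these data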
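Replicates: singlicate. Assay system: Procaspase-7 triple mutant (PC-7 D3A). Signal: 405 nm absorbance of p-nitroaniline. Times: 1 h preincubation, 2 h reaction. Buffer or medium: Zinc-free HEPES pH 7.4 with 300 mM NaCl, 0.01% Triton X-100. Also added: DEVD-pNA substrate. Benchmarks: DMSO wells as 0%, DMSO with 5 µM added PC-7 as 100%.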
Neddyl block: inhibitors of human cullin neddylation; TR-FRET cullin neddylation, biochemical; 0.58% of 360,000 active; calls only at 25 µM; in the data active = inhibition above about 36%
proKLK7 act: activates the human kallikrein-7 zymogen | P49862 | purified proKLK7, EDANS-DABCYL substrate fluorescence; 100% is mature enzyme control, 0% vehicle | activation, % at 7 µM | 0.9% of 370,000 active;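 active = activation above the mean of all tested compounds plus 3 SD, computed per campaign excluding outliers beyond control limits, cut at about 13% in these data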
Target sequence (P49862 whole entry, looked up): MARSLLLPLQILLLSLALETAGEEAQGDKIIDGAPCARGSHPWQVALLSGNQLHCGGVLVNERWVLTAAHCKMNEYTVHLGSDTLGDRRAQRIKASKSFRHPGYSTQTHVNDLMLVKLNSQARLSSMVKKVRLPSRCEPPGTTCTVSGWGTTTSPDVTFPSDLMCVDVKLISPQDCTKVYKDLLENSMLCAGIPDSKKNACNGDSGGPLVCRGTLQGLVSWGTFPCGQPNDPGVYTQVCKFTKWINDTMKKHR
procasp3 activ: activators of human procaspase-3. 0.11% of 330,000 active. activation, % at 8.5 µM. recombinant procaspase-3 D3A, Ac-DEVD-pNA absorbance 405 nm. P42574;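 active = activation above the mean of all tested compounds plus 3 SD, cut at about 21% in these data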;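 also: 0% = DMSO alone and 100% = DMSO wells spiked with extra 5 µM PC-3 D3A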
Target sequence (P42574 whole entry D9A/D28A/D175A): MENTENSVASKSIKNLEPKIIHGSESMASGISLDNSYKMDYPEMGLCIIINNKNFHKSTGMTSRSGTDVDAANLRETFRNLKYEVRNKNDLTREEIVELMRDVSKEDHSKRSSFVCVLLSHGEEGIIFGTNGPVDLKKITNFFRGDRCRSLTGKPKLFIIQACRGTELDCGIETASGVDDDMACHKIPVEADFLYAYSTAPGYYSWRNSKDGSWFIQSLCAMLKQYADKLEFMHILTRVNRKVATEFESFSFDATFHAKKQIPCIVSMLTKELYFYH
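Technique: 405 nm absorbance of p-nitroaniline, reads at 0 and 120 min; Test system: Procaspase-3 D3A mutant; Incubation: 1 h enzyme-compound preincubation, then 2 h substrate reaction, 25 °C; Repeats: singlicate, each compound tested once; Benchmarks: low control DMSO wells, high control DMSO plus 5 µM PC-3 D3A.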
* hit, by the source's call; i = inactive; x = no result given; + = active, no number. A selection: hits, their analogues and other compounds. The true share with any hit is near 1.6%.

SMILES | proCasp7 act | Neddyl block | proKLK7 act | procasp3 activ
O=C(OCc1cc(=O)n2ccsc2n1)c1ccccc1O | 5.2 | i | 2.5 | 7.2
COc1ccccc1-c1cc2nc(C)c(CCC(=O)NC(C)CCc3ccco3)c(C)n2n1 (stereo not given) | 3.5 | + | -5.1 | -0.3
CC[C@]12c3[nH]c4ccc(Cl)cc4c3CCN1C(=O)[C@@H](CC(=O)NCCCn1ccnc1)C[C@@H]2C(=O)N1CCN(C(=O)c2ccco2)CC1 | 3.7 | i | -0.8 | 10.8
CCN(CC)Cc1cc(Nc2c3ccccc3nc3c4ccccc4n(C)c23)cc(CN(CC)CC)c1O | x | i | 23.4* | x
Cc1ccc(-n2c(Cc3cccs3)nnc2SCc2ccc(C#N)cc2)cc1 | x | x | 0.1 | x
Cc1cc(C)c(C)c(S(=O)(=O)N2CCC(C(=O)NNC(=O)c3ccccc3O)CC2)c1C | -6.2 | + | -4.1 | -2.1
CC(C)N1CCCCC(NC(=O)c2cccc(F)c2)C1=O (stereo not given) | x | x | 0.6 | x
CC(COc1ccc(OC(F)(F)F)cc1)CN1CCC(C(O)(c2ccccc2)c2ccccc2)CC1 (stereo not given) | x | x | 0.5 | x
CCOc1c(OC)ccc2c3c(c(=O)oc12)CCCC3 | 5.7 | x | 3.0 | 0.7
COc1ccc2c(c1OC)C(=O)OC2CC(=O)c1ccc(O)c(O)c1 (stereo not given) | 19.8 | i | 0.5 | 20.8
CCC(=O)Nc1nnc(-c2ccncc2)s1 | 3.4 | + | -34.9 | 10.8
Cc1ccc(-n2nc3c(N4CCC(C(=O)NCc5cccc(F)c5)CC4)nnc(C)c3c2C)cc1 | 3.2 | + | x | 2.2
Cc1ccc(C(=O)Nc2sc3c(c2C(=O)O)CCCC3)o1 | -6.2 | + | -0.2 | -6.5
Cc1ccc(C(=O)N/C(=C/c2ccc(Cl)cc2)C(=O)Nc2cccc(C(=O)O)c2)cc1 | -10.3 | i | -0.7 | 1.1
COc1ccc(-c2oc(=O)c3cc(OC)c(OC)cc3c2-c2cc(F)cc(OC)c2)cc1 | 7.9 | i | 0.0 | -2.2
O=C(O)Cn1c(-c2ccccc2)nc2ccccc21 | -1.6 | i | 0.1 | 1.6
Nc1c(C(O)(C(F)(F)F)C(F)(F)F)cc(C(O)(C(F)(F)F)C(F)(F)F)c2ccccc12 | 3.2 | + | x | 1.8
COc1ccc(S[C@]2(C(=O)N(C)C)CC(=O)N(S(=O)(=O)c3ccc(F)cc3)[C@@H]2c2ccc(OC)cc2)cc1 | x | x | 0.7 | x
CC1CCN(CCCn2c(=S)[nH]c3ccc(N4CCOCC4)cc3c2=O)CC1 | -1.4 | x | 52.6* | -4.9
Cc1ccc2[nH]c3c(=O)n(CCN4CCNCC4)cnc3c2c1 | -4.0 | i | 0.7 | -2.9
Cc1ccc(C(=O)O)cc1-c1ccc(/C=C2/NC(=O)N(c3ccccc3)C2=O)o1 | -5.2 | + | 2.5 | -15.7
CCCc1cc(C(=O)N2CCCC(C(=O)c3cc(C)c(OC)c(C)c3)C2)n(C)n1 (stereo not given) | -0.7 | i | -0.3 | 0.1
COc1cc(NC(=O)C2CC(=O)NC3=C2C(=O)CCC3)c(OC)cc1Cl (stereo not given) | -5.5 | i | -1.0 | 7.5
Oc1c(Br)cc(Br)cc1C=Nc1cccc2ncccc12 | -19.1 | + | -1.0 | -13.0
CCCCn1c(SCC(=O)NCc2ccco2)nc2ccc(N3CCOCC3)cc2c1=O | -23.0 | x | 14.9* | -23.3
SMILES | proCasp7 act | Neddyl block | proKLK7 act | procasp3 activ
CCCCCCn1c(-c2ccc(Cl)cc2Cl)csc1=Nc1ccccc1 | x | x | 0.2 | x
CC(=Nc1ccccc1)c1sc2ccccc2c1O | -14.6 | + | 0.0 | -10.2
CC(=O)CC[C@H]1CC[C@]2(CCCN(C(=O)c3ccccc3)C2)O1 | x | x | -1.1 | x
Cn1c2ccccc2c2cc(/C=N/NC(=O)c3cc(O)ccc3O)ccc21 | -9.4 | + | 0.0 | -4.1
O=C(NNS(=O)(=O)c1ccccc1)c1cc2cc3ccccc3nc2s1 | 7.4 | i | 1.2 | -1.3
CN1CCCN(c2cc(-c3ccc4ccccc4c3)nc3ccnn23)CC1 | x | + | -0.2 | x
COc1ccc2oc(C(=O)OCC(=O)N(C)c3ccccc3)c(C)c2c1 | 3.0 | + | -0.8 | -7.0
CCN(CC)CCOc1cc2c(nn1)Oc1ccccc1N2C | 1.2 | x | 16.3* | 3.8
CCOc1ccc(/C=N/NC(=O)c2cc(-c3ccco3)nc3ccccc23)cc1 | -56.0 | i | -32.1 | 16.1
CCN(CC)C(=O)[C@H]1CC(CC(=O)NCCN2CCOCC2)C(=O)N2CCc3c([nH]c4ccccc34)[C@]12C (stereo not given in full) | 8.5 | i | 0.9 | 0.5
CC(C)Cc1nc(N2CCCCC2)c(C#N)c2c1CCC2 | 3.5 | + | -0.2 | 2.7
CC(C)N1CCc2c(sc(NC(=O)c3ccc4ccccc4c3)c2C(N)=O)C1 | -1.4 | + | -32.4 | 4.5
CCCOc1ccc(-c2nc(C#N)c(N3CCN(C)CC3)o2)cc1 | 7.1 | + | -0.2 | 6.2
O=c1c(Oc2ccccc2Br)c(C(F)(F)F)oc2c(CN3CCCC3)c(O)ccc12 | -2.6 | i | 4.6 | 0.2
O=C(Cc1cccs1)N1CCN=C1SCc1ccc(Br)cc1 | 13.5 | i | 0.4 | 9.2
C(#CC1=CCCCC1)CNCc1ccccc1 | x | x | -0.2 | x
O=C(COC(=O)CCNS(=O)(=O)c1ccccc1)NC(=O)c1ccccc1 | 10.3 | i | -0.2 | 2.0
CCCCNS(=O)(=O)c1ccc(OC)c(C)c1 | 1.3 | i | -0.4 | -3.6
O=C(O)Cn1c(=O)c(-c2ccccc2)nc2ccccc21 | -2.6 | + | 5.9 | -2.6
O=C(CCNC(=O)c1ccc([N+](=O)[O-])cc1)NCc1cccs1 | -10.4 | i | -0.1 | 10.3
O=C(Nc1cccc2cccnc12)c1ccc2c(c1)OCCO2 | -2.4 | i | -0.5 | -1.2
Cc1ccc(Cn2c(=N)c(C(=O)NCc3ccco3)cc3c(=O)n4ccccc4nc32)cc1 | -20.2 | + | -5.5 | -10.8
O=C(Nc1cccc2nsnc12)c1ccc2c(c1)OCCO2 | -11.1 | + | 0.2 | -19.7
O=C(O)c1ccccc1C(=O)NCc1cccnc1 | -1.0 | i | 0.3 | 14.6
N/C(=N\OC(=O)c1ccc(Br)o1)c1ccccn1 | -2.6 | i | 0.5 | 2.5
SMILES | proCasp7 act | Neddyl block | proKLK7 act | procasp3 activ
Fc1ccc2c(c1)C(c1ccc(N3CCOCC3)cc1)=NNC(c1cccs1)=N2 | 0.7 | + | x | -2.6
O=C(Nc1ccc(Cl)cc1)c1cccs1 | -1.1 | i | 0.9 | 6.6
COc1ccc(C(=O)Nc2ccc3oc(-c4cccnc4)nc3c2)cc1OC | 3.1 | + | -0.1 | 4.9
C[C@@H](CO)NC(=O)c1ccc2c3n(nc2c1)-c1ccccc1CO3 | -0.2 | i | 4.1 | 0.8
Oc1cc(O)cc(/C=C/c2ccc(O)c(O)c2)c1 | -28.2 | + | -155.3 | -32.0
CC(C)(C)NC(=O)C(c1ccncc1)n1c(=O)c(-c2ccco2)nc2ccccc21 (stereo not given) | x | + | 3.0 | x

High-throughput results (PubChem)
